Measurements published in ChEMBL document CHEMBL1147539, “Synthesis and biological evaluation of novel, selective, nonsteroidal glucocorticoid receptor antagonists” (Bioorg Med Chem Lett, 2004).

Tests used:
Glucocorticoid receptor [1] = target: T1, Glucocorticoid receptor (Homo sapiens, UniProt P04150); assay: Displacement of [3H]dexamethasone from human Glucocorticoid receptor (GR)
T1 sequence (P04150 whole entry): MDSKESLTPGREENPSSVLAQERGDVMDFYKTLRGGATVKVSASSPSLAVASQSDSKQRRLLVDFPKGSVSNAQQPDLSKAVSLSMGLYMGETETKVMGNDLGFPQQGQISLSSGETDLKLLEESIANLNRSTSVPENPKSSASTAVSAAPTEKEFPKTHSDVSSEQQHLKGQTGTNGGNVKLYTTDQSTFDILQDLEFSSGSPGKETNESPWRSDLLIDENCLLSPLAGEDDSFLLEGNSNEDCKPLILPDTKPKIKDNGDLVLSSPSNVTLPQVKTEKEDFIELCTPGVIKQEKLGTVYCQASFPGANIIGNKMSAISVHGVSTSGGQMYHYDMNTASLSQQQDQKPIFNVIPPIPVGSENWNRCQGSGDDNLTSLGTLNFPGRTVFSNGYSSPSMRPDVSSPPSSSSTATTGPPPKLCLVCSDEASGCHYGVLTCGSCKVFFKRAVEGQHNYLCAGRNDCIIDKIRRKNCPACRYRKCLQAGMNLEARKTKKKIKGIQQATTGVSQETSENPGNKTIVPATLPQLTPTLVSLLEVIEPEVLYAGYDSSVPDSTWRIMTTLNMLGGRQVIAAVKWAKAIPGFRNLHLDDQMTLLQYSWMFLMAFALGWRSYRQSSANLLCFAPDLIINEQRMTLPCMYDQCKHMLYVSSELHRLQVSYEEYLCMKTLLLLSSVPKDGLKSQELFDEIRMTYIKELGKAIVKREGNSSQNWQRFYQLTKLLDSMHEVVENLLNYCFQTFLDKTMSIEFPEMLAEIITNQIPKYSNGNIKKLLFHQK

Glucocorticoid receptor [2] = target: T1, Glucocorticoid receptor; assay: Effect on human Glucocorticoid receptor (GR) in a whole cell assay to measure functional cellular GR-antagonism (GRAF)
Estrogen receptor = target: T2, Estrogen receptor (Homo sapiens, UniProt P03372); assay: Displacement of [3H]estradiol from human estrogen receptor alpha
T2 sequence (P03372 whole entry): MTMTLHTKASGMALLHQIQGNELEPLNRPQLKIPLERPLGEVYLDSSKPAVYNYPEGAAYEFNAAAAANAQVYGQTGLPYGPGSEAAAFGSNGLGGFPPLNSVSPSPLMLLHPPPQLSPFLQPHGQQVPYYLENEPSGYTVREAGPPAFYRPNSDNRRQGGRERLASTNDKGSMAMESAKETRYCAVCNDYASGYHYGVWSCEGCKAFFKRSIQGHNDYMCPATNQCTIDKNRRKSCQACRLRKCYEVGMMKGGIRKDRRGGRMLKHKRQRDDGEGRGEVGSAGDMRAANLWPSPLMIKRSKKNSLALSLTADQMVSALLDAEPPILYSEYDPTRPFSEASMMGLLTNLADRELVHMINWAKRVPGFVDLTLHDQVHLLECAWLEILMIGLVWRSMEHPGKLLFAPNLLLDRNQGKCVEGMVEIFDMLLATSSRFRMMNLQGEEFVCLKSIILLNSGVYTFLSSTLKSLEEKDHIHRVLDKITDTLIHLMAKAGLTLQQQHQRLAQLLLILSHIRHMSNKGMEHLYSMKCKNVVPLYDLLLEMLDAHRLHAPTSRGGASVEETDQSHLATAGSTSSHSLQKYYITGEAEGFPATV
How it was run: (§1)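 Human steroid receptor (PR, MR, AR, ERα) binding measured by radioligand displacement, with IC50s determined in duplicate. Values without a range come from a single experiment, and values with a range are geometric means of repeat experiments.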

Glucocorticoid receptor [3] = target: T1, Glucocorticoid receptor; assay: Displacement of [3H]dexamethasone from human Glucocorticoid receptor (GR); Value ranges from 378-814 nM
[4] = target: T3, Mineralocorticoid receptor (Homo sapiens, UniProt P08235); assay: Displacement of [3H]aldosterone from human Mineralocorticoid receptor; how it was run: as §1
T3 sequence (P08235 whole entry): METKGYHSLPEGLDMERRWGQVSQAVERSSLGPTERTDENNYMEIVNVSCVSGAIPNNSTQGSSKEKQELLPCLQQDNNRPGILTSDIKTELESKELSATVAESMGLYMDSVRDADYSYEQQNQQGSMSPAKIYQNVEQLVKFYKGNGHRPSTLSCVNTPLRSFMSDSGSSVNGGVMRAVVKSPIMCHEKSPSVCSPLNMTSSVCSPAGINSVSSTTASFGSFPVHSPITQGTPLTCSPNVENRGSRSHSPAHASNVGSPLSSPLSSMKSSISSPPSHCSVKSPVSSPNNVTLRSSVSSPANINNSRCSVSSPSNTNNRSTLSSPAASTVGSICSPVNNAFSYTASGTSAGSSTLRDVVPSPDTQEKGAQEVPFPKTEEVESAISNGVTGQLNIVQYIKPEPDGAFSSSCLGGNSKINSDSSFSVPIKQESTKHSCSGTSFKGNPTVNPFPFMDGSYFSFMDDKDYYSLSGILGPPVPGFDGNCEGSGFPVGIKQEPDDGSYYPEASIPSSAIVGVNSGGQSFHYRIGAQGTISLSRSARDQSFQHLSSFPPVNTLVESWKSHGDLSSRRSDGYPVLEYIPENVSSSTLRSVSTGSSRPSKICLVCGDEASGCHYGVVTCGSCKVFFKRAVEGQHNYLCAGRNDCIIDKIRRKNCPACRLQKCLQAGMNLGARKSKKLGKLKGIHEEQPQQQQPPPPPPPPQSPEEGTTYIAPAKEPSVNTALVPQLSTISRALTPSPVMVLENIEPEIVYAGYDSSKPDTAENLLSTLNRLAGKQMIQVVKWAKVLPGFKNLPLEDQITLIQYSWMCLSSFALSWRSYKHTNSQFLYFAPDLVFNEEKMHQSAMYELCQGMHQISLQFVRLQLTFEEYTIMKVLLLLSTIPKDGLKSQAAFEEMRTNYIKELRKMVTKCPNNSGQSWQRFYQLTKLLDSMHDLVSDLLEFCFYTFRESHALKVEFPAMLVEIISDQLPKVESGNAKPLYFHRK

Progesterone receptor = target: T4, Progesterone receptor (Homo sapiens, UniProt P06401); assay: Displacement of [3H]progesterone from human Progesterone receptor; how it was run: as §1
T4 sequence (P06401 whole entry): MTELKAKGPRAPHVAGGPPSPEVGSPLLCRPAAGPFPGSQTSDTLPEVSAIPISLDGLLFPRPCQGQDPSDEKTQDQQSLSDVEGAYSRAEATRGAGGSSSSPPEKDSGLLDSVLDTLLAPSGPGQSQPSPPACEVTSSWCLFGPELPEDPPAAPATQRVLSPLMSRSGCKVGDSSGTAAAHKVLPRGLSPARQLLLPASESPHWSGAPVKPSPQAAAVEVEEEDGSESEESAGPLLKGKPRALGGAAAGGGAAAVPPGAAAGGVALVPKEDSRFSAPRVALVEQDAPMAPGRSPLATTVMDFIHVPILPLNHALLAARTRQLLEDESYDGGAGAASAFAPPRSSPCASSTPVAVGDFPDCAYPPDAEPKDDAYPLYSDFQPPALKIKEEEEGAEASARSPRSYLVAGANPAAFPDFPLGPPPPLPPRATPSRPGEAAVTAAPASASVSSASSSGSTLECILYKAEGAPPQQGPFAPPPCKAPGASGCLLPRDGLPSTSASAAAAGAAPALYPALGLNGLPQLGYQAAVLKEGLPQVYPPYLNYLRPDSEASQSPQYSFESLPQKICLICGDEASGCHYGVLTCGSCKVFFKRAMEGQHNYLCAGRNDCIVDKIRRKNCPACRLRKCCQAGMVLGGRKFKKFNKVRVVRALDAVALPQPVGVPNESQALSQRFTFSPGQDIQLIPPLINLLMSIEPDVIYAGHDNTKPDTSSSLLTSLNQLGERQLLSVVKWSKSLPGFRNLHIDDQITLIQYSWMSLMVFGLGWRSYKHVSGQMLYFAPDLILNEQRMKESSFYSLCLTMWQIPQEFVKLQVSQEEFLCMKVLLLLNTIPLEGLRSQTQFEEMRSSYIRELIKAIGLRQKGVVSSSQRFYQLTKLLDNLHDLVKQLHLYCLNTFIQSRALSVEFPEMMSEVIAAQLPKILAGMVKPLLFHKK

Androgen receptor = target: T5, Androgen receptor (Homo sapiens, UniProt P10275); assay: Displacement of [3H]mibolerone from human Androgen receptor
T5 sequence (P10275 whole entry): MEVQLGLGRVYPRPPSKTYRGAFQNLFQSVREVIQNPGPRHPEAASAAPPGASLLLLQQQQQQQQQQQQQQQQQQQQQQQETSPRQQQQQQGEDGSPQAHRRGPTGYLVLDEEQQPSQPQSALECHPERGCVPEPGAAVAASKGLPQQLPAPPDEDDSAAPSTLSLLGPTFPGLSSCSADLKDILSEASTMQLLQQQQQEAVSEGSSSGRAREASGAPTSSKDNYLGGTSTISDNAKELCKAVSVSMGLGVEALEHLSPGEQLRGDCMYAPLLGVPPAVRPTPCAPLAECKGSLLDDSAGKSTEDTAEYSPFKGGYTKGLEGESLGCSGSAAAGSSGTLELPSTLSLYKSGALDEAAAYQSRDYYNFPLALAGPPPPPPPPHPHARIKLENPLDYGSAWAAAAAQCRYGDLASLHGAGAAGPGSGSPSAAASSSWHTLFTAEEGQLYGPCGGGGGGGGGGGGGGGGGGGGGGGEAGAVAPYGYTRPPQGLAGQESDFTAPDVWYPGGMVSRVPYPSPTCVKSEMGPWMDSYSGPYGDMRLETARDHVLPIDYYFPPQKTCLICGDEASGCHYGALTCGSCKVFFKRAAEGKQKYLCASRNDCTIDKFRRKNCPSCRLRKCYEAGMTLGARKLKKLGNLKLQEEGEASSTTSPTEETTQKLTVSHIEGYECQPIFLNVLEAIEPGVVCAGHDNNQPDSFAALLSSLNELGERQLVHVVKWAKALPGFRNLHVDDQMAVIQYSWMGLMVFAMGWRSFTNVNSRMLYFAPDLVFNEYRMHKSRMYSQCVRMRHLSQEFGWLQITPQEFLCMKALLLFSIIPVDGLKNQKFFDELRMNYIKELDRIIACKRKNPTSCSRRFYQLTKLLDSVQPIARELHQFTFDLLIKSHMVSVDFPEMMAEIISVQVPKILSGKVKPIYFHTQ

Glucocorticoid receptor [5] = target: T1, Glucocorticoid receptor; assay: Displacement of [3H]dexamethasone from human Glucocorticoid receptor (GR); […]
Glucocorticoid receptor [6] = target: T1, Glucocorticoid receptor
Glucocorticoid receptor [7] = target: T1, Glucocorticoid receptor; remark: listed apart in the source
Glucocorticoid receptor [8] = target: T1, Glucocorticoid receptor; remark: listed apart in the source

Structure (SMILES) | IC50 (Glucocorticoid receptor [1]) | IC50 (Glucocorticoid receptor [2]) | also measured
CNc1cccc(C2Oc3cccc(OC)c3-c3ccc(NS(C)(=O)=O)cc32)c1 (stereo not given) | 0.023 µM | 0.18 µM | –
CCCCCC1Oc2cccc(OC)c2-c2ccc(NS(C)(=O)=O)cc21 (stereo not given) | 0.021 µM | – | –
COc1cccc2c1-c1ccccc1C(c1ccccc1)O2 (stereo not given) | 10 µM | 1.91 µM | –
COc1cccc2c1-c1ccc(NS(C)(=O)=O)c(Br)c1C(c1ccccc1)O2 (stereo not given) | – | 0.43 µM | IC50 (Estrogen receptor): 2.28 µM; IC50 (Glucocorticoid receptor [3]): 0.519 µM; IC50 [4]: 0.454 µM; IC50 (Progesterone receptor): 10 µM
COc1cccc2c1-c1ccc(NS(C)(=O)=O)cc1C(c1ccc(Oc3ccccc3)cc1)O2 (stereo not given) | 0.063 µM | 0.847 µM | –
COc1cccc2c1-c1ccc(NS(C)(=O)=O)cc1C(c1ccccc1)O2 (stereo not given) | – | 0.087 µM | IC50 (Androgen receptor): 6.53 µM; IC50 (Estrogen receptor): > 10 µM; IC50 (Glucocorticoid receptor [5]): 0.019 µM; IC50 [4]: 22.9 µM
CCS(=O)(=O)Nc1ccc2c(c1)C(c1ccccc1)Oc1cccc(OC)c1-2 (stereo not given) | – | 0.251 µM | IC50 (Glucocorticoid receptor [5]): 0.062 µM
COc1cccc2c1-c1ccc(NS(=O)(=O)c3ccccc3)cc1C(c1ccccc1)O2 (stereo not given) | – | 0.137 µM | IC50 (Glucocorticoid receptor [6]): 0.146 µM
COc1cccc2c1-c1ccc(NS(C)(=O)=O)cc1C(c1ccsc1)O2 (stereo not given) | – | 0.043 µM | IC50 (Glucocorticoid receptor [7]): 0.011 µM
COc1cccc2c1-c1ccc(NS(=O)(=O)c3cccs3)cc1C(c1ccccc1)O2 (stereo not given) | – | 0.093 µM | IC50 (Glucocorticoid receptor [8]): 0.018 µM
